We go through 72 compounds from ChEMBL document CHEMBL4513216, “Probing the Open Global Health Chemical Diversity Library for Multistage-Active Starting Points for Next-Generation Antimalarials” (ACS Infect Dis, 2020).

The nature of the data set: Toxicity liver stage against HepG2, at 10uM. In kind it is cell-based. The settings on record: human, HepG2-A16-CD81EGFP cells; read-out: INHIBITION
Also on record: test concentration 10 uM, cell line HepG2-A16-CD81EGFP. A digest of the protocol:
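Uninfected HepG2-A16-CD81EGFP cells, 3 × 10^3 per well, 1536-well, plated on prespotted compound at 10 μM final, parasite-free screening media added to match infected plates; puromycin 10 μM positive, DMSO 0.5% negative; run in parallel with 48 h PbLuc assay at 37 °C, 5% CO2; viability by CellTiter-Glo luminescence, normalized to controls.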
Regarding `COCCNC(=O)[C@H]1CN2CCC1C[C@@H]2Cn1cc(C(C)(C)C)nn1` (some centres not stated), the cytotoxicity at 10 µM was 7.95%.

With `CC(C)(O)c1cc(CC2(NCC3CCCCC3)COC2)no1`, the cytotoxicity at 10 µM worked out at 0.0962%. Take `COc1ccccc1C(=O)N1CC(=O)N(Cc2ccco2)CC(O)C1` (configuration not stated): the cytotoxicity at 10 µM is 4.45%. Regarding `COCCNC(=O)Cn1cc(OCc2ccc(F)cc2)c(=O)cc1CO`, the cytotoxicity at 10 µM is 2.73%. For the compound `Cc1ccc(C)c(S(=O)(=O)NCCOc2ccc3nnc(C)n3n2)c1`, the cytotoxicity at 10 µM is -11.3%. On to `O=c1[nH]nc2nc(N3CCOCC3)ccn12`, for which the cytotoxicity at 10 µM is -5.08%.

Take `COc1ccc(NC(=O)CSc2ccc3nncn3n2)c(OC)c1`: the cytotoxicity at 10 µM was found to be 3.94%. Take `O=C(CSC1CCc2ccccc2NC1=O)NCc1ccccc1` (configuration not stated): the cytotoxicity at 10 µM is 6.37%. The same measure for `NC(=O)c1ccc(NC(=O)Cn2cc(-c3ccccc3)ncc2=O)cc1`: 4.6%; for `O=C(Cc1csc(-c2ccc(Cl)cc2)n1)NC(C(=O)O)c1ccccc1` (configuration not stated): 4.91%. `COc1cc(OC)c(C2SCC(=O)Nc3n[nH]cc32)cc1OC` (configuration not stated): the cytotoxicity at 10 µM is -6.08%. As to `CCn1nc(C)c2ncnc(N3CCCC(C)C3)c21` (configuration not stated), the cytotoxicity at 10 µM came out at 9.18%.

Take `CCN(CCCc1ccccc1)CC1(C)Cc2c(N)nc(N)nc2O1` (configuration not stated): the cytotoxicity at 10 µM worked out at 0.822%.

With `CCC(=O)N1CCC(Cc2ccccc2-c2cccc(C)c2)(C(N)=O)C1` (configuration not stated), the cytotoxicity at 10 µM was -27.5%. Take `Cc1noc(C)c1-c1cncc(C2CCCN2Cc2cn(C)cn2)n1` (configuration not stated): the cytotoxicity at 10 µM was -20.4%. `Cc1cc(N2CCCC2c2nccnc2C)ncn1` (configuration not stated): the cytotoxicity at 10 µM is -20.8%. For `CC(=O)N1CCC(c2nccnc2-c2ccc(F)c(F)c2)CC1`, the cytotoxicity at 10 µM was -19.1%.

Take `Nc1nc2nc(C3CCCN(C(=O)c4cnccn4)C3)ccc2s1` (configuration not stated): the cytotoxicity at 10 µM was -16%. For the compound `CN(C)c1cc(C(F)(F)F)cc(-c2ccc(C(=O)O)cc2)n1`, the cytotoxicity at 10 µM amounted to 9.15%.

Consider `CC(=O)Nc1ccc(SCC(O)COCc2ccco2)cc1` (configuration not stated), for which the cytotoxicity at 10 µM was 8.45%. Consider `Cc1nc(CCCC(=O)Nc2cccc(N3CCNC3=O)c2)cs1`, for which the cytotoxicity at 10 µM was -2.26%. As to `COCC1CCN(CCOc2ccc(C#N)cc2OC)CC1`, the cytotoxicity at 10 µM is 4.11%.

As to `O=S(=O)(Cc1ccccc1Cl)CC(O)CO` (configuration not stated), the cytotoxicity at 10 µM turned out to be 6.44%. `CC(=O)N1CCCN(Cc2csc(C)n2)c2ccccc21`: the cytotoxicity at 10 µM was 0.00333%. In the case of `NC(=O)COc1cccc(Cn2cc(Br)cn2)c1`, the cytotoxicity at 10 µM was determined as 1.98%. Turning to `COc1ccc(Br)c(NC(=O)NCc2cnn(C)c2)c1`, the cytotoxicity at 10 µM worked out at 6.91%. Regarding `CC(C)(C)c1noc(CN2CCCc3cc(OC(F)(F)F)ccc32)n1`, the cytotoxicity at 10 µM was -0.813%. In the case of `CC(NC(=O)CN1C=Nc2ccccc2S1(=O)=O)C1CC1` (configuration not stated), the cytotoxicity at 10 µM amounted to 4.53%. In the case of `CC(C)c1noc(CCCC(=O)Nc2cccc(F)c2)n1`, the cytotoxicity at 10 µM was found to be 7.01%. Next, `Cc1nc(CN2CCCN(C(=O)CC(C)n3cccc3)CC2)cs1` (configuration not stated): -6.25%; `CCc1ccc(CC(=O)N2CCN(c3nccn3C)CC2)cc1`: -0.647%. The same measure for `CN(C(=O)CNCCn1cccn1)C1(C#N)CCCCC1`: 2.04%; for `Cc1ccc(C(=O)N(C)Cc2c(C)noc2C)c(=O)[nH]1`: -8.2%. As to `CCN(C(=O)CN1CCC(c2cc3ccccc3[nH]2)CC1)C1CC1`, the cytotoxicity at 10 µM was found to be 0.99%. Next, `CCN(C(=O)C(C)S(=O)(=O)Cc1nc(C)no1)c1ccccc1` (configuration not stated): 4.03%; `O=C(Nc1cccc(OCC(F)F)n1)c1ccncc1`: -6.02%; `CC(CO)NC(=O)c1ccc(NCc2cc(C#N)ccc2F)cc1` (configuration not stated): 1.98%. Consider `Cc1ccc(CNC(=O)c2oc3ccccc3c2CN(C)C)n1C`, for which the cytotoxicity at 10 µM turned out to be 0.521%. Next, `N#Cc1cc(NC(=O)C2CC=CC2)ccc1N1CCC(O)CC1`: -9.29%. As to `Cc1ccc(F)cc1S(=O)(=O)N(C)CC(N)=O`, the cytotoxicity at 10 µM was -12.6%. As for `CCCNC(=O)COc1ccc(C)cn1`, the cytotoxicity at 10 µM was -14.5%. Consider `CN(C)C(=O)c1cccc(NC(=O)N(CCO)Cc2ccsc2)c1`, for which the cytotoxicity at 10 µM is -13.4%. In the case of `CO[C@@H]1c2ccccc2C2(CCN(C(=O)CNC(=O)C(C)C)CC2)[C@H]1O`, the cytotoxicity at 10 µM was -3.26%. As to `Cc1nc[nH]c1C(=O)NCc1cccnc1N(C)C1CCCCC1`, the cytotoxicity at 10 µM was -4.12%. Next, `CN(CCc1cnn(C)c1)C(=O)Cn1c(=O)[nH]c2ccccc21`: 4.5%.

As for `N#CC1(C(=O)N2C[C@H](Nc3ccnc(N)n3)[C@@H](C3CC3)C2)CCOCC1`, the cytotoxicity at 10 µM is -1.2%.

In the case of `NCCc1cccc(CN2CCN(c3ccccc3)C(=O)C2)c1`, the cytotoxicity at 10 µM is 3.47%. Take `CCn1cc(Cn2cc(-c3cccc(C(C)N(C)C)c3)nn2)cn1` (configuration not stated): the cytotoxicity at 10 µM was -6.97%. With `CN(C)CCNC(=O)CCC1CCN(C(=O)c2ccc(O)cn2)CC1`, the cytotoxicity at 10 µM stood at 1.23%. In the case of `COc1ccc([C@@H]2CN(C(=O)CCn3cccn3)C[C@H]2NC(C)=O)cc1`, the cytotoxicity at 10 µM came to 7.18%.

As to `CC(c1cccs1)N(C)C(=O)c1cc(CN(C)Cc2ccccc2)on1` (configuration not stated), the cytotoxicity at 10 µM turned out to be 5.44%. The same measure for `O=S(=O)(c1cc(F)ccc1F)N1CCCC1c1ccco1` (configuration not stated): 11.2%; for `Cc1ccccc1[C@@H]1CN(C(=O)c2ccc3[nH]nnc3c2)C[C@H]1C(=O)O`: -7.21%; for `Cc1nc(C(=O)N2CCc3c(nc(-c4ccncc4)[nH]c3=O)C2)cs1`: -6.37%. Consider `CCc1ccc(CN2CCCC(CO)(CCOC)C2)cc1` (configuration not stated), for which the cytotoxicity at 10 µM was -0.26%. As to `CCCn1nc(C2CCNCC2)n(Cc2ccccc2)c1=O`, the cytotoxicity at 10 µM is -12.9%. As to `O=C(c1cnco1)N1CCCC(Cc2nccs2)C1` (configuration not stated), the cytotoxicity at 10 µM turned out to be 4.84%. `Cc1nc(C2CCCN2Cc2nc(C3CC3)no2)no1` (configuration not stated): the cytotoxicity at 10 µM is -12.7%. Consider `CCOc1ccccc1C(CC(=O)Nc1ccncc1)NC(C)=O` (configuration not stated), for which the cytotoxicity at 10 µM was -12.6%. Take `CN(C)S(=O)(=O)c1ccc(CN2CCCC2CO)o1` (configuration not stated): the cytotoxicity at 10 µM is -6.88%. With `COc1ncccc1CNC(=O)NCCNC(=O)c1ccco1`, the cytotoxicity at 10 µM was -0.313%.

For the compound `Cc1ccc(C(O)CNCCn2cccn2)cc1C` (configuration not stated), the cytotoxicity at 10 µM was -6.11%.

Turning to `Cc1cnn(CCNCc2ccccc2Oc2cccnc2)c1`, the cytotoxicity at 10 µM stood at 6.33%. For the compound `Cc1cnn(CCC(=O)N2CCCN(c3ncccc3C#N)CC2)c1`, the cytotoxicity at 10 µM worked out at 4.11%. `Cn1ccnc1CN1CCN(CC(O)c2ccco2)CC1` (configuration not stated): the cytotoxicity at 10 µM is 2.38%. For `CCOc1ccc(CC(CNC(=O)c2occc2C)C(N)=O)cc1` (configuration not stated), the cytotoxicity at 10 µM amounted to 5.17%. Take `O=C1[C@H]2CN(Cc3cccs3)C[C@H]2CN1c1cncnc1`: the cytotoxicity at 10 µM is -13.8%. Turning to `O=C(NC1CC1)[C@@H]1CCO[C@@H]2CCN(C3CCOCC3)C[C@@H]21`, the cytotoxicity at 10 µM was -9.87%. Next, `c1cn(-c2cnc(C3CCNCC3)cn2)cn1`: -5.72%; `c1cnc(N2CCOCC3(CCCN(CC4CC4)C3)C2)cn1` (configuration not stated): -15.8%.

Turning to `O=C(CC(F)(F)F)N1C[C@H]2CC[C@@H](C1)N(Cc1ccccc1)C2=O`, the cytotoxicity at 10 µM was found to be 7.71%. Next, `c1ccc(COC2C[C@@H]3CN(Cc4cccnc4)C[C@@H]3C2)cc1` (some centres not stated): 2.92%.
